Test system: MS2 coat protein
Test: apparent Kd, MS2 coat protein; higher = weaker binding; RNA-MaP array; FMN 200 µM where present
In short: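 Stalled E. coli RNA polymerase produced the designs on Illumina sequencing-chip clusters. SNAP-549-labelled MS2 coat protein was added from 0.7 or 1.5 nM, doubling to 3 µM, without and then with constant ligand, in 100 mM Tris-HCl pH 7.5, 80 mM KCl, 4 mM MgCl2, BSA, DTT, yeast tRNA and Tween-20. The apparent Kd is the median of filtered per-cluster fits of green signal normalised to red-channel RNA signal and control-cluster median Fmax.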

[1] = designed as: ON switch for flavin mononucleotide, no ligand
[2] = ligand present: flavin mononucleotide, designed as: ON switch for flavin mononucleotide
[3] = designed as: OFF switch for flavin mononucleotide, no ligand
[4] = ligand present: flavin mononucleotide, designed as: OFF switch for flavin mononucleotide

## CAGGCGGAGUCAGGAUAUGCACGGUGGACCUAUGACAUGAGGAUCACCCAUGUUACUACGCCUCAGCAGAAGGGACAACCUCCU
[1]
  apparent Kd: 0.0888 µM
[2]
  apparent Kd: 0.00787 µM

## GAUACACAUGAGGAUCACCCAUGUUAGGAUAUUAGCGGGAAAGCUGUCAAAACGCCGAUGAGAAGGAACAGGAG
[3]
  apparent Kd: 0.0406 µM
[4]
  apparent Kd: 0.0314 µM

## UUUGGGAACUCUAUGGGCCGCUACAUGAGGAUCACCCAUGUGCAGGAUAUAGGCGUUACUACCACCUAGAAGGGCACAGAAUGA
[3]
  apparent Kd: 0.0325 µM
[4]
  apparent Kd: 0.0476 µM

## CGUUCGUGAGGAUAUUGUGGAAUUGACAUGAGGAUCACCCAUGUGGCCAUUGUCGACUCGCAAGAAGGCAUAGAUU
[3]
  apparent Kd: 0.0542 µM
[4]
  apparent Kd: 0.189 µM

## ACAUGAGGAUCACCCAUGUGUACAUAGGAUAUUGAGGAUUAGGGAUAAAGUGAAGAGAUUGCCCACAAGAAGGAUGAAAGUGUU
[1]
  apparent Kd: 0.00982 µM
[2]
  apparent Kd: 0.00882 µM

## AUCAGCUCGUCAGGAUAUACGUCACUUCGUCAGCAGUGUGGUAAGAUCACAUGAGGAUCACCCAUGUAGAAGGGACGAGCUGAU
[3]
  apparent Kd: 0.0857 µM
[4]
  apparent Kd: 0.31 µM

## AAGAGACAUCAGAAGGGAGCCCGAACGCACGGCUCAGGAUAUGAGAUCUUAUGUAGUACGACAUGAGGAUCACCCAUGUCCGCG
[1]
  apparent Kd: 0.0362 µM
[2]
  apparent Kd: 0.00827 µM

## AAAAUGUAAGGAUAUGCUGCUCGUCACUUGCGUGAUGAGUAGCAGAAGGUACAUGAGGAUCACCCAUGUAAAGA
[3]
  apparent Kd: 0.0327 µM
[4]
  apparent Kd: 0.0458 µM

## CAUACACAUGAGGAUCACCCAUGUGAGGAUAUGCGUACGUUGUCCGUAGGCGACGUGCGCAGAAGGCGCAAGGU
[3]
  apparent Kd: 0.0633 µM
[4]
  apparent Kd: 0.081 µM

## CUAUAGAUAUCAGGAUAUCUAUUUCCUACAUGAGGAUCACCCAUGUAGAUGAUCACCCAUGUAAAGGAGAAGGGAUAUCUAUAG
[1]
  apparent Kd: 0.361 µM
[2]
  apparent Kd: 0.169 µM

## GUGGUUGUCGUAGGAUAUGUAGGAUAUUCCUACAUGAGGAUCACCCAUGUUCGCAUGGAAGAAGGAUAGAAGGACGAUGACCAG
[1]
  apparent Kd: 0.0767 µM
[2]
  apparent Kd: 0.388 µM

## GUACUGAGGCUUUGCUUUAGUCGUACAUGAGGAUCACCCAUGUAGGAUAUGGUAGGCUUUGCUUACCAGAAGGACAGAGUGAUC
[3]
  apparent Kd: 0.168 µM
[4]
  apparent Kd: 0.0857 µM

## AGGUGUCCUGAGAGAUUUCUCCACAUGAGGAUCACCCAUGUAGAGGAUAUCGACGCUGUGCGGUUCGAGAAGGCUACACUAAUU
[3]
  apparent Kd: 0.00685 µM
[4]
  apparent Kd: 0.0424 µM

## AAGUUUAACGAAGGAUAUGGUUACAUGAGGAUCACCCAUGUAUUUUUUGUGAUCUUGUUUAAGUUCCAGAAGGUCGUAUACAUA
[3]
  apparent Kd: 0.0954 µM
[4]
  apparent Kd: 0.305 µM

## CUGUUGUGGUGCUGCUUGGCUUGGAGAGAAGGGUGAUUCACAUGAGGAUCACCCAUGUAGGACUUACAGGAUAUUUCCGGGUCU
[1]
  apparent Kd: 0.0178 µM
[2]
  apparent Kd: 0.0188 µM

## GUCCUUAACAAGGAUAUCGGGCGGGUUUUUGUUUGAGAAGGUGUGACAUGAGGAUCACCCAUGUGGCGCGUGGG
[3]
  apparent Kd: 0.355 µM
[4]
  apparent Kd: 0.383 µM

## AAUUUGGUCGUAGGAUAUCGGAAGCGGUGCGAACGAGAAGGGCGACAUGAGGAUCACCCAUGUAGCCACGAAGGCGAUCCUUGG
[3]
  apparent Kd: 0.00975 µM
[4]
  apparent Kd: 0.0163 µM

## GUCAGCUCGUGAGGAUAUACAUGUGCUGGAGACAGCACUAUUAAGAUCACAUGAGGAUCACCCAUGUAGAAGGCACGAGCUGAU
[3]
  apparent Kd: 0.0504 µM
[4]
  apparent Kd: 0.62 µM

## CAUACAGUAGUCAGGAUAUUGGAAGAGACACGGAACGAGAAGGGACAUGAGGAUCACCCAUGUAUACUGUAAAG
[3]
  apparent Kd: 0.0268 µM
[4]
  apparent Kd: 0.0226 µM

## UGCUGUGUCAGAGGAUAUACUCUAAUAAUCCAUUGCAAAUAGCGAUGGACAUGAGGAUCACCCAUGUAGAAGGCUGUCACAGCA
[3]
  apparent Kd: 0.0736 µM
[4]
  apparent Kd: 0.14 µM

## AAUUUAAUACAUGAGGAUCACCCAUGUAAUACUUGUAAGAUCAAGGAUAUCAGCUCGUUUAGAGCUGAGAAGGUGAUCACAUGU
[1]
  apparent Kd: 0.0582 µM
[2]
  apparent Kd: 0.198 µM

## CGAGAUACGCUCGUCCGAAAGGAACAUGAGGAUCACCCAUGUAGAAGGCGAUCCGCAACUCGGAUUGAGGAUAUAUACUGCAGA
[3]
  apparent Kd: 0.139 µM
[4]
  apparent Kd: 0.0912 µM

## GGAUCUGCAGGAUAUAUAAAAUGGCGUGAUGGAUUGUCUGUACAUGAGGAUCACCCAUGUAGAAGGGCGUUCCA
[3]
  apparent Kd: 0.0291 µM
[4]
  apparent Kd: 0.0583 µM

## ACAUGAGGAUCACCCAUGUUAAACGAGGAUAUAUGACUGCACAUGAGGUUCACCCAUGUUCUGCCGUAGAAGGUGUAAAUAAUU
[1]
  apparent Kd: 0.0433 µM
[2]
  apparent Kd: 0.0428 µM

## AAGUGCAUAGGAUAUAUAUGGAUAUACAUUUAUGUAGAACUACAUGAGGAUCACCCAUGUAGAAGGAUGCAAUA
[3]
  apparent Kd: 0.0215 µM
[4]
  apparent Kd: 0.0368 µM

## UUAAUUAUACAAGGAUAUCUAUCCUUAUCAAGACUUACAUGAGGAUCACCCAUGUUAAUAUAAUUAGAGAAGGUGUAAAUACAG
[1]
  apparent Kd: 0.0174 µM
[2]
  apparent Kd: 0.0241 µM

## UACGUACAGAAGUACUCCGGGUCCAGAAGGGACAUGAGGAUCACCCAUGUACCGUUGAUUGCUUGUCAGGAUAUGGACCCAGCC
[3]
  apparent Kd: 0.00776 µM
[4]
  apparent Kd: 0.029 µM

From the EternaBench riboswitch data
